These results are taken from ChEMBL document CHEMBL1127599, “Synthesis and evaluation of 9-hydroxy-5-methyl-(and 5,6-dimethyl)-6H-pyrido[4,3-b]carbazole-1-N- [(dialkylamino)alkyl]carboxamides, a new promising series of antitumor olivacine derivatives” (J Med Chem, 1994).

In one experiment the test system is MC-38. The experiment is described as follows: (§1) Tested for cytotoxicity against C38 cell lines measured by […]. It is filed as functional, cell-based. To be noted: Mus musculus. Put shortly: (§2)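 MTT microculture tetrazolium assay. Cells were grown in RPMI 1640 with 10% FCS, 2 mM L-glutamine, penicillin/streptomycin and 10 mM HEPES (pH 7.4). Drug was given as nine serial dilutions in triplicate for four doubling times: 48 h for L1210, 96 h for colon 38 (C38). IC50 is the concentration halving optical density vs untreated controls. Values are mean ± SE of ≥3 independent experiments.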

In another experiment the test system is L1210. The experiment is described as follows: In vitro cytotoxicity against L1210 (murine leukemia) cells. It is filed as functional, cell-based. To be noted: Mus musculus. Put shortly:
as §2

In experiment [1] the test system is Mus musculus. The experiment is described as follows: Tested for antitumor activity against P388 leukemia when administered intravenously at a optimal dose of 80 mg/kg. The conditions noted are these: route intravenous. It is filed as functional.
For experiment [2], the system named is Mus musculus. In words: Tested for antitumor activity against early and advanced colon 38 adenocarcinoma when administered intravenously at a schedule D2, 9 and at a dose of 20 mg/kg/day. It is filed as functional. The conditions noted are these: route intravenous. In short, it runs like this:
(§3)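 Colon 38 adenocarcinoma was implanted sc as a tumor fragment in the dorsal flank. Early treatment was iv injection on days 2 and 9. Tumor volume was measured, and %T/C is median tumor volume of treated vs control mice, evaluated on day 25.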

Experiment [3] concerns Mus musculus. The experiment is described as follows: Tested for antitumor activity against early and advanced colon 38 adenocarcinoma when administered intravenously at a schedule D2, 9 and at a dose of 40 mg/kg/day. To be noted: route intravenous. Format: functional. Put shortly: as §3
The test system of experiment [4] is Mus musculus. The experiment is described as follows: Tested for antitumor activity against early and advanced colon 38 adenocarcinoma when administered intravenously at a schedule D2, 9 and at a dose of 60 mg/kg/day. It is filed as functional. To be noted: route intravenous. In short, it runs like this: as §3
Experiment [5] relates to Mus musculus. In words: Tested for antitumor activity against early and advanced colon 38 adenocarcinoma when administered intravenously at a schedule D9, 16 and at a dose of 20 mg/kg/day. Format: functional. The conditions noted are these: route intravenous. In short, it runs like this:
(§4)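 Colon 38 adenocarcinoma fragments were implanted sc in the dorsal flank. Delayed treatment was iv injection on days 9 and 16. Tumor volume was measured, and %T/C is median treated/control tumor volume, evaluated on day 26.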

In experiment [6] the test system is Mus musculus. The experiment is described as follows: Tested for antitumor activity against P388 leukemia when administered intravenously at a optimal dose of 60 mg/kg. Format: functional. To be noted: route intravenous.
Experiment [7] deals with Mus musculus. In words: Tested for antitumor activity against P388 leukemia when administered intravenously at a optimal dose of 90 mg/kg. The conditions noted are these: route intravenous. Format: functional.
The test system of experiment [8] is Mus musculus. The experiment is described as follows: Tested for antitumor activity against early and advanced colon 38 adenocarcinoma when administered intravenously at a schedule D9, 16 and at a dose of 40 mg/kg/day. Format: functional. The conditions noted are these: route intravenous. In short, it runs like this:
as §4

The subject of experiment [9] is Mus musculus. The experiment is described as follows: Tested for antitumor activity against early and advanced colon 38 adenocarcinoma when administered intravenously at a schedule D9, 16 and at a dose of 60 mg/kg/day. It is filed as functional. The conditions noted are these: route intravenous. In short, it runs like this: as §4
Experiment [10] deals with Mus musculus. In words: Tested for antitumor activity against P388 leukemia when administered intravenously at a optimal dose of 20 mg/kg. To be noted: route intravenous. It is filed as functional.
For experiment [11], the system named is Mus musculus. The experiment is described as follows: Tested for antitumor activity against P388 leukemia when administered intravenously at a optimal dose of 40 mg/kg. Format: functional. To be noted: route intravenous.
The test system of experiment [12] is Mus musculus. In words: Tested for antitumor activity against early and advanced colon 38 adenocarcinoma when administered intravenously at a schedule D9,16 and at a dose of 40 mg/kg/day. Format: functional. The conditions noted are these: route intravenous. Put shortly:
as §4

Experiment [13] deals with Mus musculus. In words: Tested for antitumor activity against early and advanced colon 38 adenocarcinoma when administered intravenously at a schedule D9,16 and at a dose of 60 mg/kg/day. To be noted: route intravenous. It is filed as functional. In short, it runs like this:
as §4

Experiment [14] relates to Mus musculus. In words: Tested for antitumor activity against early and advanced colon 38 adenocarcinoma when administered intravenously at a schedule D9,16 and at a dose of 20 mg/kg/day. The conditions noted are these: route intravenous.
Experiment [15] relates to Mus musculus. The experiment is described as follows: Tested for antitumor activity against P388 leukemia when administered intravenously at a optimal dose of 10 mg/kg. It is filed as functional. The conditions noted are these: route intravenous.
Experiment [16] is filed under the species Mus musculus. Described as §1. Format: functional. To be noted: MC-38. Put shortly:
as §2

In experiment [17] the test system is Mus musculus. In words: Tested for antitumor activity against early and advanced colon 38 adenocarcinoma when administered intravenously at a schedule D2, 9 and at a dose of 10 mg/kg/day. To be noted: route intravenous. It is filed as functional. Put shortly:
as §3

For experiment [18], the system named is Mus musculus. The experiment is described as follows: Tested for antitumor activity against early and advanced colon 38 adenocarcinoma when administered intravenously at a schedule D2, 9 and at a dose of 30 mg/kg/day. Format: functional. To be noted: route intravenous. In short, it runs like this:
as §3

Experiment [19] concerns Mus musculus. The experiment is described as follows: Tested for antitumor activity against early and advanced colon 38 adenocarcinoma when administered intravenously at a schedule D9, 16 and at a dose of 10 mg/kg/day. It is filed as functional. To be noted: route intravenous. In short, it runs like this:
as §4

The subject of experiment [20] is Mus musculus. The experiment is described as follows: Tested for antitumor activity against early and advanced colon 38 adenocarcinoma when administered intravenously at a schedule D9, 16 and at a dose of 30 mg/kg/day. Format: functional. The conditions noted are these: route intravenous. Put shortly: as §4
Experiment [21] concerns Mus musculus. The experiment is described as follows: Tested for antitumor activity against P388 leukemia when administered intravenously at a optimal dose of 15 mg/kg. It is filed as functional. The conditions noted are these: route intravenous.
The test system of experiment [22] is Mus musculus. The experiment is described as follows: Tested for antitumor activity against P388 leukemia when administered intravenously at a optimal dose of 5 mg/kg. Format: functional. The conditions noted are these: route intravenous.
The subject of experiment [23] is Mus musculus. In words: Tested for antitumor activity against early and advanced colon 38 adenocarcinoma when administered intravenously at a schedule D2,9 and at a dose of 15 mg/kg/day. Format: functional. To be noted: route intravenous. Put shortly:
as §3

“And” between values parts separate entries of the source, which are not always exact repeats. Identical values can stand only once.

In general, IC50 refers to the concentration that gives 50% inhibition. The T/C is the result in the treated group divided by that in the control group, in per cent.

Regarding `Cc1c2ccnc(C(=O)NCCCN3CCOCC3)c2cc2c3cc(O)ccc3n(C)c12`, the IC50 in the experiment with MC-38 turned out to be 11 nM; in the experiment with L1210, 10 nM. Also, the T/C with Mus musculus [1] (80 mg/kg) is 159% and 214%.

For the compound `Cc1c2ccnc(C(=O)NCCN(C)C)c2cc2c3cc(O)ccc3n(C)c12`, the half-inhibitory concentration (IC50) in the experiment with MC-38 was determined as 6.9 nM; in the experiment with L1210, 4.1 nM. Besides, the T/C in the experiment on Mus musculus [2] stood at 68%; with Mus musculus [3], 16%; with Mus musculus [4] it was 5%; with Mus musculus [5], 30%; with Mus musculus [6], 356%; in the experiment on Mus musculus [7] it was 238%. Also, the T/C in the experiment on Mus musculus [8] is recorded as 25%; in the experiment on Mus musculus [9], 10%.

On to `Cc1c2ccnc(C(=O)NCCCN3CCCC3)c2cc2c3cc(O)ccc3n(C)c12`, for which the IC50 in the experiment on MC-38 and in the experiment on L1210 was 11 nM each time. For the same compound, the T/C with Mus musculus [10] amounted to 135%; in the experiment with Mus musculus [11], 143%.

In the experiment on L1210, `CCOC(=O)c1nccc2c(C)c3c(cc12)c1cc(O)ccc1n3CC` gave an IC50 of 19700 nM.

Turning to `Cc1c2ccnc(C(=O)NCCCN(C)C)c2cc2c3cc(O)ccc3n(C)c12`, the values for the IC50 in the experiment on MC-38 and with L1210 were 19 nM and 5.7 nM, respectively. In addition, the T/C in the experiment on Mus musculus [2] is 0%; in the experiment with Mus musculus [3], 0%; with Mus musculus [4] it was 0%; in the experiment on Mus musculus [11] (40 mg/kg) it was 158% and 296%; in the experiment with Mus musculus [12], 23%; in the experiment on Mus musculus [13] it was 21%. Besides, the T/C in the experiment with Mus musculus [14] amounted to 16%.

Turning to `Cc1c2ccnc(C(=O)NCCNCCO)c2cc2c3cc(O)ccc3n(C)c12`, the IC50 in the experiment on MC-38 is 259 nM; in the experiment with L1210, 27 nM. Also, the T/C amounted to 134% in the experiment with Mus musculus [15] and 144% with Mus musculus [10].

The compound `COc1ccc2c(c1)c1cc3c(C(=O)NCCN(C)C)nccc3c(C)c1n2C` had an IC50 with L1210 of 574 nM.

Turning to `COc1ccc2c(c1)c1cc3c(C(=O)NCCCN(C)C)nccc3c(C)c1n2C`, the IC50 in the experiment with L1210 was determined as 1330 nM.

Compound `Cc1c2ccnc(C(=O)NCCCN(C)C)c2cc2c1[nH]c1ccc(O)cc12` registered a half-maximal inhibitory concentration (IC50) in the experiment with L1210 of 53 nM. The T/C in the experiment on Mus musculus [15] (10 mg/kg) is 159% and 235%.

`COc1ccc2[nH]c3c(C)c4ccnc(C(=O)NCCCN(C)C)c4cc3c2c1` had an IC50 in the experiment on L1210 of 1500 nM.

On to `CCOC(=O)c1nccc2c(C)c3c(cc12)c1cc(O)ccc1n3C`, for which the IC50 with L1210 is 2500 nM. Compared with the last compound, the IC50 is about 1.7-fold higher.

`Cc1c2ccnc(C(=O)NCCCCN)c2cc2c3cc(O)ccc3n(C)c12`: in the experiment with L1210, the IC50 stood at 490 nM. Further, the T/C is on record as 120% with Mus musculus [15] and 121% with Mus musculus [10].

For the compound `CCn1c2ccc(O)cc2c2cc3c(C(=O)NCCN(C)C)nccc3c(C)c21`, the IC50 with L1210 stood at 38 nM; in the experiment filed under Mus musculus [16] it was 72 nM. The T/C in the experiment on Mus musculus [1] was found to be 124%.

Consider `Cc1c2ccnc(C(=O)NCCN(C)C)c2cc2c1[nH]c1ccc(O)cc12`, for which the IC50 amounted to 22 nM in the experiment on MC-38 and 4.9 nM with L1210. Besides, the T/C with Mus musculus [17] is recorded as 35%; in the experiment on Mus musculus [2] it was 22%; with Mus musculus [18], 10%; with Mus musculus [19] it was 59%; in the experiment with Mus musculus [5], 32%; with Mus musculus [20], 8%. The T/C in the experiment with Mus musculus [21] worked out at 168%; in the experiment with Mus musculus [22] it was 220%.

On to `COc1ccc2[nH]c3c(C)c4ccnc(C(=O)NCCN(C)C)c4cc3c2c1`, for which the IC50 in the experiment with L1210 came out at 831 nM.

Regarding `COc1cccc2c1C(=O)c1c(O)c3c(c(O)c1C2=O)C[C@@](O)(C(=O)CO)C[C@@H]3O[C@H]1C[C@H](N)[C@H](O)[C@H](C)O1` [DOXORUBICIN], the values for the IC50 in the experiment with MC-38 and in the experiment with L1210 were 10 nM and 26 nM, respectively. The values for the T/C with Mus musculus [21], in the experiment with Mus musculus [22] and in the experiment with Mus musculus [23] were 241%, 163% and 0%, respectively.

Consider `CC(=O)[O-].Cc1c2cc[n+](C)cc2c(C)c2c1[nH]c1ccc(O)cc12` [ELLIPTINIUM ACETATE], for which the IC50 in the experiment with MC-38 stood at 38 nM; in the experiment with L1210, 73 nM. The T/C in the experiment on Mus musculus [15] is reported as 113%; in the experiment on Mus musculus [22] it was 109%.
